A value given as a limit tells only on which side of the number the result lay.

Assay [1] is described as follows: Inhibition of trypsin like activity of partially purified human proteasome. It counts as subcellular. The procedure, abridged:
(§1)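 Purified 20S proteasome isolated from human erythrocytes served as the enzyme source. Inhibition is reported as IC50.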

The nature of assay [2]: Inhibition of caspase like activity of partially purified human proteasome. The format is subcellular. Summed up: as §1
Assay [3] can be described thus: Cytotoxicity against human RPMI8226 cells. It counts as cell-based. The following applies: RPMI-8226.
Assay [4] is described as follows: Inhibition of chymotrypsin like activity of partially purified human proteasome. The format is subcellular. Summed up: as §1

In the case of `COc1ccc(C[C@H](NC(=O)[C@@H](NC(=O)[C@H](Cc2ccc(OC)cc2)NC(=O)c2cc(Cl)ccn2)C(C)C)B(O)O)cc1`, the IC50 is 15000 nM in assay [1], 21000 nM in assay [2], 39 nM in assay [3] and 88 nM in assay [4].

For the compound `COc1ccc(C[C@H](NC(=O)[C@@H](NC(=O)[C@H](Cc2ccc(OC)cc2)NC(=O)Cc2ccc3ccccc3c2)C(C)C)B(O)O)cc1`, the 50% inhibitory concentration (IC50) in assay [1] was 12000 nM; in assay [2] it was 29000 nM; in assay [3], 170 nM; in assay [4], 22 nM.

For `COc1ccc(C[C@H](NC(=O)[C@@H](NC(=O)[C@H](Cc2ccc(OC)cc2)NC(=O)Cc2cccc(Oc3ccccc3)c2)C(C)C)B(O)O)cc1`, the half-inhibitory concentration (IC50) in assay [1] came out at 1100 nM; in assay [2] it was 29000 nM; in assay [3], 190 nM; in assay [4], 4.1 nM.

For the compound `COc1ccc(C[C@H](NC(=O)[C@@H](NC(=O)[C@H](Cc2ccc(OC)cc2)NC(=O)c2nccc3ccccc23)C(C)C)B(O)O)cc1`, the 50% inhibitory concentration (IC50) in assay [1] worked out at 10000 nM; in assay [2], 19000 nM; in assay [3] it was 34 nM; in assay [4], 41 nM.

As for `COc1ccc(C[C@H](NC(=O)[C@@H](NC(=O)[C@H](Cc2ccc(OC)cc2)NC(=O)c2cc3ccccc3cn2)C(C)C)B(O)O)cc1`, the 50% inhibitory concentration (IC50) in assay [1] was determined as 9000 nM; in assay [2] it was 11000 nM; in assay [3], 93 nM; in assay [4] it was 59 nM.

As to `COc1ccc(C[C@H](NC(=O)[C@@H](NC(=O)[C@H](Cc2ccc(OC)cc2)NC(=O)c2ccc3cnccc3c2)C(C)C)B(O)O)cc1`, the IC50 in assay [1] is more than 40000 nM; in assay [2] it was more than 40000 nM; in assay [3] it was 260 nM; in assay [4], 380 nM.

On to `COc1ccc(C[C@H](NC(=O)[C@@H](NC(=O)[C@H](Cc2ccc(OC)cc2)NC(=O)Cc2ccc3ccccc3n2)C(C)C)B(O)O)cc1`, for which the IC50 was 5400 nM in assay [1], 16000 nM in assay [2], 73 nM in assay [3] and 100 nM in assay [4].

For the compound `COc1ccc(C[C@H](NC(=O)[C@@H](NC(=O)[C@H](Cc2ccc(OC)cc2)NC(=O)c2cnc3ccccc3c2)C(C)C)B(O)O)cc1`, the IC50 in assay [1] is 10000 nM; in assay [2], 32000 nM; in assay [3], 54 nM; in assay [4] it was 56 nM.

With `COc1ccc(C[C@H](NC(=O)[C@@H](NC(=O)[C@H](Cc2ccc(OC)cc2)NC(=O)c2ccnc3ccccc23)C(C)C)B(O)O)cc1`, the IC50 was determined as 8600 nM in assay [1], 24000 nM in assay [2], 49 nM in assay [3] and 49 nM in assay [4].

Regarding `COc1ccc(C[C@H](NC(=O)[C@@H](NC(=O)[C@H](Cc2ccc(OC)cc2)NC(=O)c2cccc3cccnc23)C(C)C)B(O)O)cc1`, the concentration for half-maximal inhibition (IC50) is 18000 nM in assay [1], 16000 nM in assay [2], 56 nM in assay [3] and 93 nM in assay [4].

Regarding `COc1ccc(C[C@H](NC(=O)[C@@H](NC(=O)[C@H](Cc2ccc(OC)cc2)NC(=O)c2cnccn2)C(C)C)B(O)O)cc1`, the IC50 in assay [1] came out at 19000 nM; in assay [2] it was 33000 nM; in assay [3], 17 nM; in assay [4], 240 nM.

Take `COc1ccc(C[C@H](NC(=O)[C@@H](NC(=O)[C@H](Cc2ccc(OC)cc2)NC(=O)c2ccccn2)C(C)C)B(O)O)cc1`: the IC50 in assay [1] amounted to 40000 nM; in assay [2] it was 23000 nM; in assay [3], 13 nM; in assay [4], 230 nM.

With `COc1ccc(C[C@H](NC(=O)[C@@H](NC(=O)[C@H](Cc2ccc(OC)cc2)NC(=O)c2cccnc2)C(C)C)B(O)O)cc1`, the IC50 in assay [1] is more than 40000 nM; in assay [2], more than 40000 nM; in assay [3] it was 870 nM; in assay [4], 500 nM.

As to `COc1ccc(C[C@H](NC(=O)[C@@H](NC(=O)[C@H](Cc2ccc(OC)cc2)NC(=O)c2ccncc2)C(C)C)B(O)O)cc1`, the IC50 in assay [1] was more than 40000 nM; in assay [2], more than 40000 nM; in assay [3], 870 nM; in assay [4], 2300 nM.

As to `COc1ccc(C[C@H](NC(=O)[C@@H](NC(=O)[C@H](Cc2ccc(OC)cc2)NC(=O)c2ncccc2C)C(C)C)B(O)O)cc1`, the IC50 in assay [1] was 20000 nM; in assay [2], more than 40000 nM; in assay [3], 14 nM; in assay [4] it was 85 nM.

On to `COc1ccc(C[C@H](NC(=O)[C@@H](NC(=O)[C@H](Cc2ccc(OC)cc2)NC(=O)c2cc(C)ccn2)C(C)C)B(O)O)cc1`, for which the 50% inhibitory concentration (IC50) in assay [1] came out at 20000 nM; in assay [2], 30000 nM; in assay [3] it was 14 nM; in assay [4], 140 nM.

In the case of `COc1ccc(C[C@H](NC(=O)[C@@H](NC(=O)[C@H](Cc2ccc(OC)cc2)NC(=O)c2ccc(C)cn2)C(C)C)B(O)O)cc1`, the IC50 in assay [1] was determined as 14000 nM; in assay [2], 30000 nM; in assay [3], 14 nM; in assay [4] it was 120 nM.

`COc1ccc(C[C@H](NC(=O)[C@@H](NC(=O)[C@H](Cc2ccc(OC)cc2)NC(=O)c2cccc(C)n2)C(C)C)B(O)O)cc1`: the IC50 in assay [1] came out at 17000 nM; in assay [2] it was 30000 nM; in assay [3] it was 14 nM; in assay [4], 88 nM.

Take `COc1ccc(C[C@H](NC(=O)[C@@H](NC(=O)[C@H](Cc2ccc(OC)cc2)NC(=O)c2ncccc2F)C(C)C)B(O)O)cc1`: the IC50 in assay [1] was determined as 24000 nM; in assay [2] it was 25000 nM; in assay [3], 4.9 nM; in assay [4], 140 nM.

Consider `COc1ccc(C[C@H](NC(=O)[C@@H](NC(=O)[C@H](Cc2ccc(OC)cc2)NC(=O)c2ccc(F)cn2)C(C)C)B(O)O)cc1`, for which the IC50 in assay [1] is 14000 nM; in assay [2] it was 30000 nM; in assay [3], 19 nM; in assay [4], 81 nM.

Regarding `COc1ccc(C[C@H](NC(=O)[C@@H](NC(=O)[C@H](Cc2ccc(OC)cc2)NC(=O)c2cccc(F)n2)C(C)C)B(O)O)cc1`, the IC50 in assay [1] was found to be 20000 nM; in assay [2], 27000 nM; in assay [3] it was 15 nM; in assay [4], 110 nM.

Regarding `COc1ccc(C[C@H](NC(=O)[C@@H](NC(=O)[C@H](Cc2ccc(OC)cc2)NC(=O)c2ncccc2Cl)C(C)C)B(O)O)cc1`, the IC50 in assay [1] is 20000 nM; in assay [2], 20000 nM; in assay [3], 9.7 nM; in assay [4], 83 nM.

Turning to `COc1ccc(C[C@H](NC(=O)[C@@H](NC(=O)[C@H](Cc2ccc(OC)cc2)NC(=O)c2ccc(Cl)cn2)C(C)C)B(O)O)cc1`, the IC50 in assay [1] amounted to 15000 nM; in assay [2], 16000 nM; in assay [3], 39 nM; in assay [4] it was 83 nM.

`COc1ccc(C[C@H](NC(=O)[C@@H](NC(=O)[C@H](Cc2ccc(OC)cc2)NC(=O)c2cccc(Cl)n2)C(C)C)B(O)O)cc1`: the half-inhibitory concentration (IC50) came out at 10000 nM in assay [1], 23000 nM in assay [2], 29 nM in assay [3] and 100 nM in assay [4].

Regarding `COc1ccc(C[C@H](NC(=O)[C@@H](NC(=O)[C@H](Cc2ccc(OC)cc2)NC(=O)c2nc(Cl)ccc2Cl)C(C)C)B(O)O)cc1`, the 50% inhibitory concentration (IC50) in assay [1] stood at 13000 nM; in assay [2], 26000 nM; in assay [3], 14 nM; in assay [4] it was 53 nM.

On to `COc1ccc(C[C@H](NC(=O)[C@@H](NC(=O)[C@H](Cc2ccc(OC)cc2)NC(=O)c2ncccc2Br)C(C)C)B(O)O)cc1`, for which the IC50 amounted to 17000 nM in assay [1], 20000 nM in assay [2], 13 nM in assay [3] and 61 nM in assay [4].

With `COc1ccc(C[C@H](NC(=O)[C@@H](NC(=O)[C@H](Cc2ccc(OC)cc2)NC(=O)c2cc(Br)ccn2)C(C)C)B(O)O)cc1`, the IC50 in assay [1] came to 14000 nM; in assay [2], 17000 nM; in assay [3] it was 47 nM; in assay [4] it was 95 nM.

`COc1ccc(C[C@H](NC(=O)[C@@H](NC(=O)[C@H](Cc2ccc(OC)cc2)NC(=O)c2ccc(Br)cn2)C(C)C)B(O)O)cc1`: the IC50 in assay [1] is 14000 nM; in assay [2], 24000 nM; in assay [3] it was 46 nM; in assay [4] it was 93 nM.

On to `COc1ccc(C[C@H](NC(=O)[C@@H](NC(=O)[C@H](Cc2ccc(OC)cc2)NC(=O)c2cccc(Br)n2)C(C)C)B(O)O)cc1`, for which the IC50 in assay [1] is 14000 nM; in assay [2], 27000 nM; in assay [3] it was 44 nM; in assay [4], 92 nM.

For the compound `COc1ccc(C[C@H](NC(=O)[C@@H](NC(=O)[C@H](Cc2ccc(OC)cc2)NC(=O)c2cc(C(F)(F)F)ccn2)C(C)C)B(O)O)cc1`, the IC50 in assay [1] is 20000 nM; in assay [2], 25000 nM; in assay [3], 53 nM; in assay [4], 150 nM.

For `COc1ccc(C[C@H](NC(=O)[C@@H](NC(=O)[C@H](Cc2ccc(OC)cc2)NC(=O)c2ccc(C(F)(F)F)cn2)C(C)C)B(O)O)cc1`, the IC50 in assay [1] worked out at 19000 nM; in assay [2], 28000 nM; in assay [3], 47 nM; in assay [4], 110 nM.

Regarding `COc1ccc(C[C@H](NC(=O)[C@@H](NC(=O)[C@H](Cc2ccc(OC)cc2)NC(=O)c2ncccc2O)C(C)C)B(O)O)cc1`, the IC50 in assay [1] is more than 40000 nM; in assay [2] it was 29000 nM; in assay [3] it was 52 nM; in assay [4] it was 390 nM.

As for `COc1ccc(C[C@H](NC(=O)[C@@H](NC(=O)[C@H](Cc2ccc(OC)cc2)NC(=O)c2cccc(O)n2)C(C)C)B(O)O)cc1`, the concentration for half-maximal inhibition (IC50) in assay [1] is 21000 nM; in assay [2] it was 26000 nM; in assay [3], 340 nM; in assay [4] it was 240 nM.

With `COc1ccc(C[C@H](NC(=O)[C@@H](NC(=O)[C@H](Cc2ccc(OC)cc2)NC(=O)c2ncccc2OC)C(C)C)B(O)O)cc1`, the IC50 turned out to be 31000 nM in assay [1], 26000 nM in assay [2], 41 nM in assay [3] and 130 nM in assay [4].

Regarding `COc1ccc(C[C@H](NC(=O)[C@@H](NC(=O)[C@H](Cc2ccc(OC)cc2)NC(=O)c2cc(OC)ccn2)C(C)C)B(O)O)cc1`, the IC50 in assay [1] came to 16000 nM; in assay [2] it was 20000 nM; in assay [3] it was 13 nM; in assay [4], 87 nM.

For the origin of these results see ChEMBL document CHEMBL1255509, “Structure-activity relationship of boronic acid derivatives of tyropeptin: proteasome inhibitors” (Bioorg Med Chem Lett, 2010).
